Experiments:
[1] = test system: HCT116 (colon carcinoma) cells; assay: Trypan blue exclusion cell growth inhibition, HCT116; type: cell-based, human
In short: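 HCT116 cells were grown in RPMI 1640 + 10% FBS at 37 °C, humidified 5% CO2, and seeded at 1 × 10⁴ cells/well with test compound. After 48 h, cells were mixed 1:1 with 0.4% trypan blue and counted on a haemocytometer, in triplicate. Points are means of four samples over three experiments. IC50/IC75/IC90 came from sigmoidal fits. Selectivity = IC50 in […] ÷ IC50 in cancer cells.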

[2] = test system: plasmid (pBR322) DNA; assay: Electrophoresis mobility shift assay with plasmid DNA; type: binding; details: metal/DNAbp ratios 0.25-2.0; 37 °C, 20 h
In short: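 pBR322 plasmid DNA (20 µg/mL) in 5 mM Tris/HCl, 50 mM NaClO4, pH 7.39, was incubated with test compound at metal complex:DNA bp ratios of […], 37 °C, 20 h, in the dark. Free DNA and cisplatin-treated DNA served as controls. Samples ran on 1% agarose in TAE, 80 V for 1.5 h, then were GelRed-stained 30 min.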

[3] = molecular target: cytochrome c (Equus caballus, UniProt P00004); assay: ESI-MS metallodrug-protein interaction, cytochrome c; type: binding; details: 3:1 metal/protein, 24 h RT, 20 mM ammonium acetate pH 6.8
Chain of cytochrome c (P00004 whole entry, the tested form may be a part): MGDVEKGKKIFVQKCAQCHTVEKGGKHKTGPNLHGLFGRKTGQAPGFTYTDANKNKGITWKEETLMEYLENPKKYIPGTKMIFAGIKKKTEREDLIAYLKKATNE
In short: (§1)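 Each protein (100 µM) in 20 mM ammonium acetate, pH 6.8, was mixed with test compound at a 3:1 metal/protein ratio and held 24 h at RT. Samples were diluted 20-fold with water and infused directly at 5 µl/min into an ESI Orbitrap (spray 3.1 kV, capillary 45 V, 220 °C, resolution 100,000 at m/z 400). Monoisotopic and average masses were obtained by deconvolution.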

[4] = molecular target: T1, RNase A (Bos taurus, UniProt P61823); assay: ESI-MS metallodrug-protein interaction, RNase; type: binding; details: 3:1 metal/protein, 24 h RT, 20 mM ammonium acetate pH 6.8
T1 sequence (P61823 27-150): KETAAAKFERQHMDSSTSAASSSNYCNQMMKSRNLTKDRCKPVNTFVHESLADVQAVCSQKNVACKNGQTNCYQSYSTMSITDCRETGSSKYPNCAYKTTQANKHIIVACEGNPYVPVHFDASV
In short: as §1

## Cc1ccc(C(C)C)cc1.Cc1ccc(C(C)C)cc1.[Cl][Ru][Cl].[Cl][Ru][Cl] [a (Ru), [Ru(p-cymene)Cl(µ-Cl)]2]
[1]; 48 h incubation, compounds dissolved in DMSO (1%), Trypan blue
  IC75 HCT116: 313.3 ± 7.1 µM
[1]; IC50 normal cells divided by IC50 cancer cells
  Calculated tumour selectivity (IC50 L929/IC50 HCT116): 3.3
[2]
  Effect on mobility of supercoiled form (Form I) of plasmid DNA: did not affect the mobility
[3]
  Interaction with cytochrome c (ESI-MS adducts): protein binding of a Ru(p-cymene) fragment
[4]
  Interaction with RNase (ESI-MS adducts): protein binding of a Ru(p-cymene) fragment

From PMC4464950 (Dalton transactions (Cambridge, England : 2003), 2015)
